In ChEMBL document CHEMBL5096174, “The Natural Alkaloid Berberine Can Reduce the Number of Pseudomonas aeruginosa Tolerant Cells” (2021):
In brackets after ≈: the same amount, converted by molar mass. Activity calls are given as the source filed them.

Columns and labels:
[1] = tested on: Pseudomonas aeruginosa; test: Bactericidal activity against wild type Pseudomonas aeruginosa K767 assessed as increase in biofilm production at 80 ug/ml incubated overnight by crystal voilet staining based analysis relative to control; format: functional; details: dose 80 µg/ml
Procedure, shortened: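 Biofilms grown overnight at 37 °C in flat-bottom microtiter plates in LB with or without berberine 80 µg/mL. Planktonic OD600 recorded; washed sessile phase stained 15 min with 1% crystal violet, dye taken up in 96% ethanol, OD570 read. Output is OD570/OD600. Run in triplicate.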

[2] = Inhibition of efflux pump in wild type Pseudomonas aeruginosa K767 assessed as fold reduction in CFU count in presence of tobramycin incubated for 24 hrs by ethidium bromide efflux assay relative to tobramycin alone; details: in the assay text read “by planktonic persistence assay” for “by ethidium bromide efflux assay”
Procedure, shortened: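 Stationary-phase overnight LB cultures (37 °C) exposed to tobramycin 20xMIC alone or with berberine 80 µg/mL for 24 h at 37 °C. At 0, 7 and 24 h, aliquots PBS-washed, 10-fold serially diluted, plated on antibiotic-free CLED agar. CFU counted after 24 h at 37 °C. Biological duplicate.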

[3] = tested on: Pseudomonas aeruginosa; test: Bactericidal activity against Pseudomonas aeruginosa K1525 mexY mutant assessed as increase in biofilm production at 80 ug/ml incubated overnight by crystal voilet staining based analysis relative to control; format: functional; details: dose 80 µg/ml
Procedure, shortened: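 Biofilms grown overnight at 37 °C in LB with or without berberine 80 µg/mL in flat-bottom microtiter wells. Planktonic phase removed and its OD600 read. Sessile phase washed with water, stained with 1% crystal violet for 15 min, washed, solubilised in 96% ethanol and read at OD570. Values normalised as OD570/OD600. Triplicate.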

[4] = tested on: Pseudomonas aeruginosa; test: Antibacterial activity against cystic fibrosis isolate Pseudomonas aeruginosa C25 assessed as fold reduction in MIC in presence of berberine by broth microdilution method; format: functional
Procedure, shortened: (§1)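 Tobramycin MIC was determined without and with berberine 80 µg/mL by CLSI broth microdilution. The combination was called synergistic when the MIC with berberine was ≥4 times lower than with tobramycin alone.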

[5] = tested on: Pseudomonas aeruginosa; test: Antibacterial activity against Pseudomonas aeruginosa NC04 cystic fibrosis assessed as tobramycin MIC in presence of berberine; format: functional
Procedure, shortened: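 Broth microdilution per CLSI; tobramycin MIC determined with berberine present at 80 µg/mL. Synergy defined as MIC in presence of berberine ≥4 times lower than tobramycin alone.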

[6] = tested on: Pseudomonas aeruginosa; test: Antibacterial activity against clinical isolate Pseudomonas aeruginosa C54 assessed as log reduction in tolerant cell in presence of berberine by broth microdilution method; format: functional
Procedure, shortened: (§2)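 Overnight LB cultures at 37 °C were exposed to tobramycin 20xMIC, alone or with berberine 80 µg/mL, for 24 h at 37 °C. Aliquots were PBS-washed, serially 10-fold diluted and plated on antibiotic-free CLED agar. CFUs were counted after 24 h at 37 °C, before exposure (T0) and at T24. Biological duplicates.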

[7] = tested on: Pseudomonas aeruginosa; test: Antibacterial activity against clinical isolate Pseudomonas aeruginosa C84 assessed as fold reduction in MIC in presence of berberine by broth microdilution method; format: functional; procedure, shortened: as §1
[8] = tested on: Pseudomonas aeruginosa; test: Antibacterial activity against Pseudomonas aeruginosa NC01 cystic fibrosis assessed as tobramycin MIC in presence of berberine; format: functional
Procedure, shortened: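 Broth microdilution per CLSI guidelines, tobramycin MIC determined in presence of berberine 80 μg/mL; strains grown in LB. Combination considered synergistic when MIC with berberine was ≥4 times lower than tobramycin alone.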

[9] = tested on: Pseudomonas aeruginosa; test: Antibacterial activity against cystic fibrosis isolate Pseudomonas aeruginosa AR48 assessed as fold reduction in MIC in presence of berberine by broth microdilution method; format: functional; procedure, shortened: as §1
[10] = tested on: Pseudomonas aeruginosa; test: Antibacterial activity against Pseudomonas aeruginosa NC04 cystic fibrosis assessed as reduction in bacterial growth; format: functional
[11] = tested on: Pseudomonas aeruginosa; test: Antibacterial activity against Pseudomonas aeruginosa NC06 cystic fibrosis assessed as tobramycin MIC in presence of berberine; format: functional
Procedure, shortened: (§3)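 Tobramycin MIC by CLSI broth microdilution in the presence of berberine 80 µg/mL.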

[12] = tested on: Pseudomonas aeruginosa; test: Antibacterial activity against cystic fibrosis isolate Pseudomonas aeruginosa NC06 assessed as fold reduction in MIC in presence of berberine by broth microdilution method; format: functional; procedure, shortened: as §1
[13] = tested on: Pseudomonas aeruginosa; test: Bactericidal activity against wild type Pseudomonas aeruginosa K767 persisters assessed as reduction in CFU at 20 times MIC incubated for 24 hrs by planktonic persistance assay; format: functional
Procedure, shortened: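 Stationary-phase overnight LB cultures at 37 °C were exposed to tobramycin 20xMIC, alone or with berberine 80 µg/mL, for 24 h at 37 °C. At 0, 7 and 24 h, aliquots were PBS-washed, 10-fold diluted and plated on antibiotic-free CLED agar, and survivor CFUs were counted after 24 h at 37 °C. Mean of two biological replicates ± SD.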

[14] = tested on: Pseudomonas aeruginosa; test: Antibacterial activity against Pseudomonas aeruginosa K1525 mexY mutant assessed as reduction in bacterial growth rate in presence of berberine; format: functional, organism-based
Procedure, shortened: (§4)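 Overnight LB cultures diluted to OD600 0.1 and shaken at 140 rpm, 37 °C, for 24 h with or without berberine 80 µg/mL. OD600 read at 2, 4, 6, 8 and 24 h. Biological triplicates.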

[15] = tested on: Pseudomonas aeruginosa; test: Antibacterial activity against Pseudomonas aeruginosa NC01 cystic fibrosis assessed as reduction in bacterial growth; format: functional
[16] = tested on: Pseudomonas aeruginosa; test: Bactericidal activity against Pseudomonas aeruginosa K1525 mexY mutant assessed as reduction in log increase in tolerant cells at 1000 times MIC measured after 24 hrs; format: functional
Procedure, shortened: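 Biofilms were grown overnight in LB in 35 mm dishes at 37 °C, then held 24 h at 37 °C in LB with tobramycin 1000xMIC, alone or with berberine 80 or 320 µg/mL. Biofilms were detached mechanically at T0 and T24, resuspended in PBS, 10-fold diluted and plated on CLED agar, and CFUs were counted after 24 h at 37 °C. Biological triplicates.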

[17] = tested on: Pseudomonas aeruginosa; test: Antibacterial activity against Pseudomonas aeruginosa NC02 cystic fibrosis assessed as tobramycin MIC in presence of berberine; format: functional; procedure, shortened: as §3
[18] = tested on: Pseudomonas aeruginosa; test: Antibacterial activity against Pseudomonas aeruginosa NC10 cystic fibrosis assessed as reduction in bacterial growth; format: functional
[19] = tested on: Pseudomonas aeruginosa; test: Antibacterial activity against cystic fibrosis isolate Pseudomonas aeruginosa NC06 assessed as reduction in tolerant cell in presence of berberine by broth microdilution method; format: functional; procedure, shortened: as §2
[20] = tested on: Pseudomonas aeruginosa; test: Antibacterial activity against Pseudomonas aeruginosa NC02 cystic fibrosis assessed as reduction in bacterial growth; format: functional
[21] = tested on: Pseudomonas aeruginosa; test: Antibacterial activity against Pseudomonas aeruginosa NC10 cystic fibrosis assessed as tobramycin MIC in presence of berberine; format: functional; procedure, shortened: as §3
[22] = tested on: Pseudomonas aeruginosa; test: Antibacterial activity against cystic fibrosis isolate Pseudomonas aeruginosa C30 assessed as log reduction in tolerant cell in presence of berberine by broth microdilution method; format: functional; procedure, shortened: as §2
[23] = tested on: Pseudomonas aeruginosa; test: Antibacterial activity against Pseudomonas aeruginosa C61 assessed as log reduction of bacterial population measured after 24 hrs; format: functional; procedure, shortened: as §2
[24] = tested on: Pseudomonas aeruginosa; test: Bactericidal activity against Pseudomonas aeruginosa K1525 mexY mutant persisters assessed as reduction in CFU at 20 times MIC incubated for 24 hrs by planktonic persistance assay; format: functional
Procedure, shortened: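 Stationary-phase (overnight, LB, 37 °C) cultures exposed to tobramycin 20xMIC with or without berberine 80 µg/mL for 24 h at 37 °C. Aliquots taken before exposure and at 24 h, PBS-washed, serially 10-fold diluted and plated on antibiotic-free CLED agar. Surviving CFU counted after 24 h at 37 °C. Biological duplicate.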

[25] = tested on: Pseudomonas aeruginosa; test: Antibacterial activity against clinical isolate Pseudomonas aeruginosa C54 assessed as fold reduction in MIC in presence of berberine by broth microdilution method; format: functional; procedure, shortened: as §1
[26] = tested on: Pseudomonas aeruginosa; test: Antibacterial activity against clinical isolate Pseudomonas aeruginosa C84 assessed as log reduction in tolerant cell in presence of berberine by broth microdilution method; format: functional; procedure, shortened: as §2
[27] = tested on: Pseudomonas aeruginosa; test: Antibacterial activity against Pseudomonas aeruginosa NC06 cystic fibrosis assessed as reduction in bacterial growth; format: functional
[28] = tested on: Pseudomonas aeruginosa; test: Antibacterial activity against cystic fibrosis isolate Pseudomonas aeruginosa C25 assessed as log reduction in tolerant cell in presence of berberine by broth microdilution method; format: functional; procedure, shortened: as §2
[29] = tested on: Pseudomonas aeruginosa; test: Antibacterial activity against clinical isolate Pseudomonas aeruginosa C59 assessed as fold reduction in MIC in presence of berberine by broth microdilution method; format: functional; procedure, shortened: as §1
[30] = tested on: Pseudomonas aeruginosa; test: Antibacterial activity against wild type Pseudomonas aeruginosa K767 assessed as reduction in bacterial growth rate in presence of berberine; format: functional, organism-based; procedure, shortened: as §4

## COc1ccc2cc3[n+](cc2c1OC)CCc1cc2c(cc1-3)OCO2 [BERBERINE]
[1]
  Activity: 100%
[2]
  fold change (FC): 10
[3]
  Activity: 50%

## NC[C@H]1O[C@H](O[C@H]2[C@H](O)[C@@H](O[C@H]3O[C@H](CO)[C@@H](O)[C@H](N)[C@H]3O)[C@H](N)C[C@@H]2N)[C@H](N)C[C@@H]1O [TOBRAMYCIN]
[4]
  fold change (FC): 16
[5]
  MIC: < 0.125 µg/mL
[6]
  log(activity): 1.5
[7]
  fold change (FC): 4
[8]
  MIC: 8 µg/mL
[9]
  fold change (FC): 4
[10]
  MIC: 0.5 µg/mL (≈ 1.07 µM)
[11]
  MIC: 0.5 µg/mL
[12]
  fold change (FC): 4
[13]
  log(activity): 4.11e+07
[14]
  Activity: Active
[15]
  MIC: 16 µg/mL (≈ 34.2 µM)
[16]
  log(activity): 3
[17]
  MIC: 16 µg/mL
[18]
  MIC: 1 µg/mL (≈ 2.14 µM)
[19]
  log(activity): 2
[20]
  MIC: 32 µg/mL (≈ 68.4 µM)
[21]
  MIC: 0.25 µg/mL
[22]
  log(activity): 3
[23]
  log(activity): 1
[24]
  Activity: 250000 CFU/ml
[25]
  fold change (FC): 2
[26]
  log(activity): 0.5
[27]
  MIC: 2 µg/mL (≈ 4.28 µM)
[28]
  log(activity): 2.5
[29]
  fold change (FC): 2
[30]
  Activity: Active
